This is a sample that favours compounds with a hit; in the whole collection about 2.7% have one here.
CaV13 FRET inh: Primary screen for inhibitors of IQ motif and Ca2+-dependent inactivation inhibitor domain binding in CACNA1D, Förster resonance energy transfer in living cells, …; HEK cells, CFP/YFP FRET ICDI-IQ, plate reader, 10 min; percent FRET-ratio fall versus neutral wells; inhibition, % at 12.3 µM; 340,000 compounds, 0.098% hits;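 active = mean replicate inhibition of at least 30% and at least 1% of replicates passing that level; inconclusive = only one of the two criteria is met; inactive = neither criterion is met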
AF4-AF9 inh: inhibitors of AF4 peptide binding to AF9, primary screen, biochemical, AlphaScreen, biotin-AF4 peptide, FLAG-AF9, single point. Protein AF-9 (Homo sapiens), P42568. inhibition, % at 10 µM. 350,000 compounds, 0.47% hits. AID 651704, 2012;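 active = every replicate reaching a set inhibition limit, whatever the replicate mean, cut at about 25% in these data; inconclusive = mean inhibition reaches that limit but some replicates miss it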
SIRT5 inh: SIRT5 desuccinylase inhibitors, primary screen, biochemical, fluorescence imaging, single point, set 5; Purified SirT5, succinyl-peptide AMC, trypsin-coupled fluorescence; 330,000 compounds, 1.1% hits; inhibition, % at 15 µM; in the data active = inhibition above about 15%; inconclusive = no clear call, values can overlap the other calls
Target sequence (Q9NXA8 whole entry, looked up): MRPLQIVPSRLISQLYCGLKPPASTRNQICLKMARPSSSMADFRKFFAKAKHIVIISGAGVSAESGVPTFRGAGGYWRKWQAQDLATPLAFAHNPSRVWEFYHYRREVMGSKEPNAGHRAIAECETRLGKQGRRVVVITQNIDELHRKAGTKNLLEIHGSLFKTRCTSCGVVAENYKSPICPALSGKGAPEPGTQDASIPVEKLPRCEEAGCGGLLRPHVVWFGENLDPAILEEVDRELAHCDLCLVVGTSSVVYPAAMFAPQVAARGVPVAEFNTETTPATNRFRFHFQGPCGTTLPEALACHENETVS
S100A4 MyoIIA: inhibitors of S100A4-myosin IIA peptide binding, primary screen, biochemical, fluorescence polarization, TAMRA-MyoIIA peptide | Protein S100-A4 (Homo sapiens), P26447 | inhibition, % at 10.7 µM | 360,000 compounds, 0.14% hits | AID 652163, 2013;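 active = mean inhibition of at least 70% across replicates, with every replicate also reaching that level; inconclusive = mean inhibition reaches 70% but some replicates fall short; inactive = mean inhibition below 70%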
Target sequence (P26447 whole entry, looked up): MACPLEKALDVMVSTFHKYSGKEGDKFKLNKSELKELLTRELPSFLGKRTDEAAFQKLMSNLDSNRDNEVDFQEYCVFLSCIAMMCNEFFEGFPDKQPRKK
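Material: S100A4 monomer (human). Medium: Calcium-containing HEPES buffer, pH 7.2. Probe or stimulus: labelled myosin peptide probe, 5 nM. Compound dosing: one concentration per compound. Timing: polarization read 5 min after assay mix addition, stable 5–60 min. Benchmarks: DMSO as neutral control, TFP as positive control.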
DENV2 CPE rescue: inhibitors of DENV2 cytopathic effect, primary screen, cell-based, plate reader, single concentration; DENV2-infected cells, cytopathic effect rescue; CPE inhibition, % at 9.99 µM; 350,000 compounds, 1.7% hits; in the data active = CPE inhibition above about 20%, passing the limit was not always enough; inconclusive = no clear call, values can overlap the other calls; tested in BHK-21 cells
A number is an active result; 0 = inactive; ? = inconclusive; - = no result shown.

SMILES	CaV13 FRET inh	AF4-AF9 inh	SIRT5 inh	S100A4 MyoIIA	DENV2 CPE rescue
Cc1ccc(C(C[N+](=O)[O-])c2c(C)[nH]n(-c3ccccc3)c2=O)cc1 (configuration not stated)	0	0	26	0	0
COc1ccccc1NC(=O)CNc1ccc(F)c(Cl)c1	0	0	31	0	0
O=C(NCCS(=O)(=O)NCc1ccc(F)cc1)c1ccc2c(c1)OCO2	0	0	0	0	75
COc1cccc(-c2ccc([C@H]3[C@H](CO)N4CCCCN(C(=O)c5ccc(F)cc5)C[C@@H]34)cc2)c1	-	0	0	0	37.0
COCCNC(=O)C1CCC(CNS(=O)(=O)c2ccccc2)CC1 (configuration not stated)	0	0	0	0	0
CNC[C@H]1OCCCC[C@H](C)Oc2ccc(NC(=O)Cc3ccccc3)cc2C(=O)N([C@H](C)CO)C[C@@H]1C	-	0	0	0	0
Cc1ccc(CN(CC(O)COc2cccc3[nH]cc(C)c23)C(C)(C)C)cc1 (configuration not stated)	0	29	0	0	0
Clc1cccc(CN2CCC3CC2c2cc(N4CCCCC4)ccc23)c1 (configuration not stated)	0	26	-	0	0
O=C(N[C@@H]1CC[C@@H](CCNC(=O)C2CCCC2)O[C@@H]1CO)c1ccccn1	-	0	0	0	0
CCOC(=O)c1[nH]c(C)c(C(=O)OCC(=O)N2CC(=O)Nc3ccccc32)c1C	0	0	0	0	71
CN(C)CCNc1nc2sc3c(c2c(=O)n1-c1ccc(F)cc1)CCCCC3	0	0	0	0	26
CN(Cc1ccccc1F)C(=O)c1ccc(NS(=O)(=O)c2ccc3[nH]c(=O)[nH]c3c2)cc1	0	0	31	0	0
COC(=O)C1=C(C)N(Cc2ccco2)C(=O)N[C@@H]1c1ccccc1	0	0	0	0	0
CCCNC(=O)N1CC2(CCN(C(=O)c3cccnc3)CC2)c2c([nH]c3cc(OC)ccc23)[C@@H]1CO	-	0	0	0	0
COC1=C/C(=C/c2c(N)n3cc(C)sc3nc2=O)C=CC1=O	0	0	0	0	0
CO[C@@H]1CN(C)C(=O)c2ccc(NC(=O)Nc3cccc(F)c3)cc2OC[C@H](C)N(C(C)=O)C[C@H]1C	-	0	0	0	0
COc1ccc(S(=O)(=O)Nc2ccc3c(c2)C(=O)N([C@@H](C)CO)C[C@@H](C)[C@@H](CN(C)Cc2ccc(C(F)(F)F)cc2)OCCCC[C@@H](C)O3)cc1	-	0	21.7	0	0
COc1ccc(Nc2oc(COc3ccccc3OC)nc2C#N)cc1	0	0	28	0	0
COc1ccc(-c2ccc3c(c2)[C@@H]2[C@@H](CCN2C(=O)CN2CCOCC2)[C@H](CO)N3)cc1	-	0	0	0	0
C[C@H](CO)N1C[C@H](C)[C@@H](CN(C)C(=O)Nc2cccc3ccccc23)Oc2ccc(NS(C)(=O)=O)cc2CC1=O	-	0	0	0	0
O=C(NC1CCC1)[C@H]1[C@H](CO)[C@H]2Cn3c(cccc3=O)[C@@H]1N2CC1CCCC1	-	0	0	0	36
COc1ccc(CCNCc2cc(C)n(-c3ccc(OC)cc3)c2C)cc1	0	39.4	0	0	0
Cc1cccc(-c2noc(CN(C)C(=O)c3ccco3)n2)c1	0	0	51.9	0	0
C[C@@H]1CN([C@H](C)CO)C(=O)c2cccc(NC(=O)CCCCCC(=O)Nc3ccccc3N)c2O[C@@H]1CN(C)C(=O)Nc1ccc2c(c1)OCO2	-	0	-	0	0
O=C(N/N=C/c1ccc(N2CCOCC2)cc1)c1ccncc1	0	0	0	0	72
SMILES	CaV13 FRET inh	AF4-AF9 inh	SIRT5 inh	S100A4 MyoIIA	DENV2 CPE rescue
CCNC[C@@H]1[C@H](c2ccc(-c3ccc(F)cc3)cc2)[C@H](CO)N1S(C)(=O)=O	-	0	0	0	0
C[C@@H]1CCCCO[C@@H](CN(C)CC2CCCCC2)[C@H](C)CN([C@H](C)CO)C(=O)c2cc(NC(=O)Nc3cccc4ccccc34)ccc2O1	-	0	0	0	118
CCCCNC(=O)O[C@@H]1C[C@@H]2CCN3C(=O)CCC[C@H]([C@H]1CC)[C@H]23	0	94	0	0	0
Cc1ccc(S(=O)(=O)Nc2ccc3c(c2)C(=O)N([C@H](C)CO)C[C@@H](C)[C@H](CN(C)Cc2ccc(-c4ccccc4)cc2)O3)cc1	-	0	18.0	0	0
CCCC(=O)Nc1ccc2c(c1)OC[C@H](C)N(Cc1ccccn1)C[C@H](C)[C@H](OC)CN(C)C2=O	-	0	0	0	0
O=C(Nc1ccc(Cl)cc1)N1C[C@@H]2[C@H](c3ccccc31)[C@@H](CO)N2CC1CCCC1	-	0	0	0	0
CNc1nc(NCCOc2ccccc2Cl)c2sccc2n1	0	0	0	0	0
COc1ccc(S(=O)(=O)Nc2ccc3c(c2)CC(=O)N([C@H](C)CO)C[C@H](C)[C@@H](CN(C)Cc2ccc(C(F)(F)F)cc2)O3)cc1	-	0	26	0	0
C[C@H](CO)N1C[C@H](C)[C@H](CN(C)S(=O)(=O)c2ccc(Cl)cc2)OCCCC[C@H](C)Oc2ccc(NC(=O)c3ccccc3)cc2C1=O	-	0	0	0	21
CN(C)CC/C=C1\c2ccccc2Sc2ccc(Cl)cc21	0	0	0	0	0
CCc1cc(Cn2nc(-c3ccccc3)cc2C(=O)O)on1	0	0	0	0	0
CCCCCc1cc(=O)oc2c(C(CCN(CC)CC)c3ccc(N(C)C)cc3)c(OC)cc(OC)c12 (configuration not stated)	0	51.8	0	0	0
CN1C[C@H]2[C@@H](c3ccccc31)[C@@H](CO)N2C(=O)C1CCCCC1	-	0	0	0	0
CCCC(=O)Nc1ccc2c(c1)OC[C@H](C)N(Cc1ccccc1)C[C@H](C)[C@@H](OC)CN(C)C2=O	-	0	0	0	31.6
COc1ccc(S(=O)(=O)Nc2ccc3c(c2)C(=O)N([C@@H](C)CO)C[C@@H](C)[C@H](CN(C)C(=O)Cc2ccccc2)OCCCC[C@H](C)O3)cc1	-	0	0	0	24
O=C(N[C@H]1CC[C@@H](CCNS(=O)(=O)c2ccc(F)cc2)O[C@H]1CO)C1CCC1	-	0	0	0	0
C[C@@H]1CN([C@@H](C)CO)C(=O)Cc2cc(NC(=O)C3CC3)ccc2O[C@@H]1CN(C)S(=O)(=O)c1ccccc1	-	0	0	0	0
O=C(N[C@@H]1CC[C@H](CCn2cc(C3(O)CCCC3)nn2)O[C@H]1CO)C1CCOCC1	-	0	0	0	0
COc1ccc(C)cc1NC(=O)C(c1ccccc1)N1CCN(CC(=O)N2CCCC2)CC1 (configuration not stated)	0	0	0	0	0
